From ChEMBL document CHEMBL1153083, “Antiprotozoal, anticancer and antimicrobial activities of dihydroartemisinin acetal dimers and monomers” (Bioorg Med Chem, 2009)
Active and inactive are the calls of the source. No cut-off for these calls is given here.

Experiments:
SK-OV-3 = assay: Cytotoxicity against human SKOV3 cells after 48 hrs by neutral red assay; format: functional, cell-based; details: sk-ov-3
Outline: (§1)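 Cells seeded at 25,000 per well and incubated 24 h, then exposed to samples for 48 h. Viable cells were counted by neutral red, with DMSO as vehicle control. IC50 or TC50 values were derived from logarithmic plots of growth inhibition versus concentration.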

[1] = Selectivity index, ratio of TC50 for african green monkey (Cercopithecus aethiops) Vero cells to IC50 for Plasmodium falciparum D6; format: toxicity, cell-based
Nakaseomyces glabratus = assay: Antifungal activity against Candida glabrata ATCC 90030 by modified CLSI/NCCLS method; format: functional, organism-based
Pichia kudriavzevii = assay: Antifungal activity against Candida krusei ATCC 6258 by modified CLSI/NCCLS method; format: functional, organism-based; details: Pichia kudriavzevii, ATCC 6258; read-out: IC50
SK-MEL = assay: Cytotoxicity against human SK-MEL cells after 48 hrs by neutral red assay; format: functional, cell-based; outline: as §1
[2] = Toxicity against african green monkey Vero cells after 48 hrs by neutral red assay; format: cell-based; details: chlorocebus sabaeus, Vero cells; read-out: TC50; outline: as §1
[3] = test system: Mycobacterium intracellulare; assay: Antibacterial activity against Mycobacterium intracellular ATCC 23068 by Franzblau method; format: functional, organism-based
Cryptococcus neoformans = assay: Antifungal activity against Cryptococcus neoformans ATCC 90113 by modified CLSI/NCCLS method; format: functional, organism-based
Plasmodium falciparum [4] = assay: Antiplasmodial activity against Plasmodium falciparum D6 infected in RBCs by parasitic LDH release assay; format: functional, organism-based
Outline: (§2)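 Infected erythrocytes at 2% parasitemia and 2% hematocrit, in RPMI 1640 with 10% human serum and amikacin 60 μg/mL, were exposed to serial dilutions under N2/O2/CO2 (90:5:5) at 37°C for 72 h. LDH was read with Malstat reagent (30 min), then NBT/PES in the dark (60 min), stopped with 5% acetic acid, at 650 nm. IC50 came from percent growth dose-response curves.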

KB = assay: Cytotoxicity against human KB cells after 48 hrs by neutral red assay; format: functional, cell-based; details: Homo sapiens, KB, 48 h; read-out: IC50; outline: as §1
Plasmodium falciparum [5] = assay: Antiplasmodial activity against Plasmodium falciparum W2 infected in RBCs by parasitic LDH release assay; format: functional, organism-based; outline: as §2
[6] = Selectivity index, ratio of TC50 for african green monkey (Cercopithecus aethiops) Vero cells to IC50 for Plasmodium falciparum W2; format: toxicity, cell-based
Staphylococcus aureus = assay: Antibacterial activity against methicillin-resistant Staphylococcus aureus ATCC 43300 by modified CLSI/NCCLS method; format: functional, organism-based
BT-549 = assay: Cytotoxicity against human BT549 cells after 48 hrs by neutral red assay; format: functional, cell-based; outline: as §1
Aspergillus fumigatus = assay: Antifungal activity against Aspergillus fumigatus ATCC 90906 by modified CLSI/NCCLS method; format: functional, organism-based
[7] = Toxicity against pig LLC-PK11 cells after 48 hrs by neutral red assay; format: cell-based, Sus scrofa; details: for CC50 at 48 h: LLC-PK11 cells, read-out: TC50; for TC50: llc-pk11, 48 h; outline: as §1
Candida albicans = assay: Antifungal activity against Candida albicans ATCC 90028 by modified CLSI/NCCLS method; format: functional, organism-based
Leishmania donovani = assay: Antileishmanial activity against Leishmania donovani promastigotes after 48 hrs by alamar blue assay; format: functional, organism-based
Escherichia coli = assay: Antibacterial activity against Escherichia coli ATCC 35218 by modified CLSI/NCCLS method; format: functional, organism-based
Pseudomonas aeruginosa = assay: Antibacterial activity against Pseudomonas aeruginosa ATCC 27853 by modified CLSI/NCCLS method; format: functional, organism-based
[8] = Toxicity against african green monkey Vero cells; format: cell-based; details: chlorocebus sabaeus; outline: as §1
[9] = Homo sapiens, SK-MEL, 48 h, read-out: IC50
[10] = Homo sapiens, BT-549, 48 h, read-out: IC50
[11] = Candida albicans, ATCC 90028, read-out: IC50
[12] = Leishmania donovani, 48 h, read-out: IC50
[13] = Mycobacterium intracellulare, ATCC 23068, read-out: IC50
[14] = Aspergillus fumigatus, ATCC 90906, read-out: IC50

Row | SMILES | IC50 (SK-OV-3) | selectivity ratio [1] | IC50 (Nakaseomyces glabratus) | IC50 (Pichia kudriavzevii) [µM] | CC50 at 48 h [2] [µM] | IC50 [3] | IC50 (Cryptococcus neoformans) [µM] | IC50 (Plasmodium falciparum [4]) [µM] | IC50 (KB) [µM] | IC50 (Plasmodium falciparum [5]) [µM] | selectivity ratio [6] | IC50 (Staphylococcus aureus) | IC50 (Aspergillus fumigatus) | IC50 (Candida albicans; [11]) [µM] | IC90 (Leishmania donovani; Leishmania donovani, 48 h) [µM] | IC50 (Leishmania donovani; [12]) [µM] | CC50 [8] [µM] | IC90 (Leishmania donovani) | also measured
1 | C[C@H]1[C@@H](OCC(O)CO[C@H]2O[C@@H]3O[C@@]4(C)CC[C@H]5[C@H](C)CC[C@@H]([C@H]2C)[C@@]35OO4)O[C@@H]2O[C@@]3(C)CC[C@H]4[C@H](C)CC[C@@H]1[C@@]24OO3 (some centres not stated) | Not Active | 34 | Not Active | 0.4 | 5.6 | Not Active | 0.32 | 0.0112 | 0.26 | 0.0038 | 100 | Not Active | Not Active | 0.8 | 47.9 | 12.8 |  |  | IC50 (SK-MEL; [9]): 8 µM; IC50 (BT-549; [10]): 0.48 µM; CC50 at 48 h [7]: 0.15 µM
2 | O=C(O)c1cn(C2CC2)c2cc(N3CCNCC3)c(F)cc2c1=O [CIPROFLOXACIN] |  |  |  |  |  |  |  |  |  |  |  |  |  |  |  |  |  |  | IC50 [3, 13]: 1.27 µM
3 | C=C[C@@H](CO[C@H]1O[C@@H]2O[C@@]3(C)CC[C@H]4[C@H](C)CC[C@@H]([C@H]1C)[C@@]24OO3)O[C@H]1O[C@@H]2O[C@@]3(C)CC[C@H]4[C@H](C)CC[C@@H]([C@H]1C)[C@@]24OO3 | Not Active | 32 |  |  | 0.43 | Not Active | 6.44 | 0.0242 | 0.27 | 0.0258 | 30 | Not Active |  | 1.45 | 62.8 | 20.9 |  |  | IC50 (SK-MEL; [9]): 12.9 µM; IC50 (Escherichia coli): Not Active; IC50 (BT-549; [10]): 2.58 µM; IC50 (Aspergillus fumigatus; [14]): 16.1 µM; CC50 at 48 h [7]: > 16.1 µM; IC50 (Pseudomonas aeruginosa): Not Active
4 | C[C@@H]1CC[C@H]2[C@@H](C)C(=O)O[C@@H]3O[C@@]4(C)CC[C@@H]1[C@]32OO4 [ARTEMISININ] |  | > 51 | Not Active | 14.2 |  | Not Active | 0.25 | 0.0329 |  | 0.0425 | > 40 | Not Active | Not Active |  |  | 40.7 | > 1.68 | inactive | IC50 (Candida albicans): Not Active
5 | CC1=CO[C@@H]2O[C@]3(C)CC[C@H]4[C@H](C)CC[C@@H]1[C@@]24OO3 [ANHYDRODIHYDROARTEMISININ] |  | > 113 | Not Active | 56.3 |  |  | 0.3 | 0.0158 |  | 0.0255 | > 70 | Not Active | Not Active |  |  | 30 | > 1.79 | inactive | IC50 [3, 13]: 56.3 µM; IC50 (Candida albicans): Not Active
6 | C[C@H]1[C@@H](O)O[C@@H]2O[C@@]3(C)CC[C@H]4[C@H](C)CC[C@@H]1[C@@]24OO3 [ARTENIMOL] |  | 95 | Not Active | 28.1 |  | Not Active | 0.28 | 0.0148 |  | 0.0141 | 100 | Not Active | Not Active | 0.88 |  | 87.9 | 1.41 | inactive | 
7 | C[C@H]1[C@@H](OCC(CO[C@H]2O[C@@H]3O[C@@]4(C)CC[C@H]5[C@H](C)CC[C@@H]([C@H]2C)[C@@]35OO4)OS(C)(=O)=O)O[C@@H]2O[C@@]3(C)CC[C@H]4[C@H](C)CC[C@@H]1[C@@]24OO3 (some centres not stated) | Not Active | 542 |  |  | 2.13 | Not Active | 1.42 | 0.0118 | 0.28 | 0.0118 | 542 | Not Active | Not Active | 4.27 | 55.5 | 22.8 | 6.4 |  | IC50 (SK-MEL; sk-mel): Not Active; IC50 (Escherichia coli): Not Active; IC50 (BT-549; bt-549): Not Active; TC50 [7]: Non-toxic; IC50 (Pseudomonas aeruginosa): Not Active
8 | C[C@@H]1[C@H](O)[C@@H](C)/C=C/C=C/C=C/C=C/C=C/C=C/C=C/[C@H](O[C@@H]2O[C@H](C)[C@@H](O)[C@H](N)[C@@H]2O)C[C@@H]2O[C@](O)(C[C@@H](O)C[C@@H](O)[C@H](O)CC[C@@H](O)C[C@@H](O)CC(=O)O[C@H]1C)C[C@H](O)[C@H]2C(=O)O [AMPHOTERICIN B] |  |  |  | 0.85 |  |  | 0.78 |  |  |  |  |  |  | 0.37 | 0.4 |  |  |  | IC50 (Nakaseomyces glabratus; Nakaseomyces glabratus, ATCC 90030, read-out: IC50): 0.46 µM; IC50 (Aspergillus fumigatus; [14]): 1.12 µM
9 | CCN(CC)CCCC(C)Nc1ccnc2cc(Cl)ccc12 (configuration not stated) [CHLOROQUINE] |  |  |  |  |  |  |  |  |  |  |  |  |  |  |  |  | > 14.9 |  | 
10 | C[C@H]1[C@@H](OC/C=C\CO[C@H]2O[C@@H]3O[C@@]4(C)CC[C@H]5[C@H](C)CC[C@@H]([C@H]2C)[C@@]35OO4)O[C@@H]2O[C@@]3(C)CC[C@H]4[C@H](C)CC[C@@H]1[C@@]24OO3 | Not Active | 113 |  |  | 0.18 | Not Active | 24.2 | 0.0063 | 0.32 | 0.0061 | 116 | Not Active | Not Active |  |  |  |  | inactive | IC50 (SK-MEL; sk-mel): Not Active; IC50 (Escherichia coli): Not Active; IC50 (BT-549; [10]): 1.53 µM; TC50 [7]: Non-toxic; IC50 (Candida albicans): Not Active; IC50 (Pseudomonas aeruginosa): Not Active; IC50 (Leishmania donovani): Not Active
11 | N=C(N)c1ccc(OCCCCCOc2ccc(C(=N)N)cc2)cc1 [PENTAMIDINE] |  |  |  |  |  |  |  |  |  |  |  |  |  |  | 6.4 | 2.8 |  |  | 
12 | CC(=O)O[C@H]1C(=O)[C@@]2(C)[C@H]([C@H](OC(=O)c3ccccc3)[C@]3(O)C[C@H](OC(=O)[C@H](O)[C@@H](NC(=O)c4ccccc4)c4ccccc4)C(C)=C1C3(C)C)[C@]1(OC(C)=O)CO[C@@H]1C[C@@H]2O [PACLITAXEL] |  |  |  |  | 0.53 |  |  |  |  |  |  |  |  |  |  |  |  |  | IC50 (SK-MEL; [9]): 4.1 µM; CC50 at 48 h [7]: 4.39 µM
